Test results: ChEMBL document CHEMBL4251549, “Design, synthesis and biological evaluation of nitrogen-containing macrocyclic bisbibenzyl derivatives as potent anticancer agents by targeting the lysosome” (Eur J Med Chem, 2017)
Blank lines part the entries; values can stand above or below the compound they belong to. Calls of active or inactive are those of the source. The calls are words filed in the database; no cut-off is given here.

Tests used:
A549 [1] = test: Potency index, ratio of ADR IC50 to compound IC50 for antiproliferative activity in human A549 cells; format: functional
A549 [2] = test: Antiproliferative activity in human A549 cells after 48 hrs by MTT assay; format: functional, cell-based; details: A549, 48 h
Outline: (§1)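 Cells exposed to compound for 48 h. Viability read by MTT, with absorbance of the solubilised MTT product at 570 nm. IC50 derived from at least three independent experiments.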

A549 [3] = test: Induction of apoptosis in human A549 cells assessed as necrotic cells at 1 uM after 8 hrs by Annexin V-FITC/propidium iodide staining based flow cytometry (reference value: 0.06%); format: functional
Outline: (§2)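 A549 seeded at 5 × 10^5 per well and exposed to varying concentrations for 8 h. Harvested, washed twice in ice-cold PBS (0.01 M, pH 7.2), spun 5 min at 200 g, then stained with Annexin V-FITC/PI. Analysed by flow cytometry: Annexin V+/PI− scored apoptotic, double-positive necrotic or late apoptotic. Mean ± SD of three independent experiments.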

A549 [4] = test: Induction of apoptosis in human A549 cells assessed as cell shrinkage at 0.5 to 1 uM after 8 hrs by DAPI staining based fluorescence microscopic analysis; format: functional
Outline: (§3)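 A549 seeded on glass coverslips at 5 × 10^4/mL and grown 24 h, then treated 8 h. Washed in cold PBS and fixed in cold methanol/acetone (1:1). Stained with DAPI ([…]) for 10 min at room temperature, washed with PBS/Triton X-100, mounted in PBS:glycerol 1:1. Nuclear morphology examined by fluorescence microscopy.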

K562 [5] = test: Antiproliferative activity in human K562 cells after 48 hrs by MTT assay; format: functional, cell-based; details: K562, 48 h; outline: as §1
A549 [6] = test: Induction of apoptosis in human A549 cells assessed as late apoptotic cells at 1 uM after 8 hrs by Annexin V-FITC/propidium iodide staining based flow cytometry (reference value: 0.02%); format: functional; outline: as §2
A549 [7] = test: Induction of apoptosis in human A549 cells assessed as early apoptotic cells at 1 uM after 8 hrs by Annexin V-FITC/propidium iodide staining based flow cytometry (reference value: 0.03%); format: functional; outline: as §2
K562 [8] = test: Potency index, ratio of ADR IC50 to compound IC50 for antiproliferative activity in human K562 cells; format: functional
A549 [9] = test: Induction of lysosomal rupture in human A549 cells 1 to 2 uM after 6 hrs by LysoTracker/AO dye based flow cytometric analysis; format: functional, cell-based
Outline: (§4)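 A549 treated 6 h, then exposed to LysoTracker Red (50 nm) or acridine orange (5 mg/mL). Loss of lysosomal dye retention measured by flow cytometry on a FACSCalibur.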

MCF7 [10] = test: Potency index, ratio of ADR IC50 to compound IC50 for antiproliferative activity in human MCF7 cells; format: functional
A549 [11] = test: Induction of apoptosis in human A549 cells assessed as formation of granular apoptotic body at 0.5 to 1 uM after 8 hrs by DAPI staining based fluorescence microscopic analysis; format: functional, cell-based; outline: as §3
A549 [12] = test: Induction of lysosomal rupture in human A549 cells 1 to 2 uM after 6 hrs by LysoTracker/AO dye based confocal microscopic analysis; format: functional, cell-based
Outline: (§5)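 A549 treated 6 h, then loaded with LysoTracker Red (50 nm) or acridine orange (5 mg/mL). Lysosomal integrity imaged by confocal microscopy, with rupture scored as "pale cells" showing fewer dye-accumulating lysosomes.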

MCF7 [13] = test: Antiproliferative activity in human MCF7 cells after 48 hrs by MTT assay; format: functional, cell-based; details: MCF7, 48 h; outline: as §1
A549 [14] = test: Induction of apoptosis in human A549 cells assessed as early apoptotic cells at 50 ug/ml after 8 hrs by Annexin V-FITC/propidium iodide staining based flow cytometry (reference value: 0.03%); format: functional; outline: as §2
A549 [15] = test: Induction of apoptosis in human A549 cells assessed as necrotic cells at 50 ug/ml after 8 hrs by Annexin V-FITC/propidium iodide staining based flow cytometry (reference value: 0.06%); format: functional; outline: as §2
A549 [16] = test: Antiproliferative activity in human A549 cells at 25 ug/ml after 60 hrs by […] based cellular impedance analysis; format: functional, cell-based
A549 [17] = test: Antiproliferative activity in human A549 cells at 25 ug/ml up to 20 hrs by xCELLigence RTCA SP based cellular impedance analysis; format: functional, cell-based
Outline: (§6)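 After compound treatment, A549 cells plated at 2000 cells/well on E-plates. Proliferation tracked over time as real-time cellular impedance on an xCELLigence RTCA DP instrument. Hydroxychloroquine was the positive control. Representative of three independent experiments.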

A549 [18] = test: Induction of apoptosis in human A549 cells assessed as late apoptotic cells at 50 ug/ml after 8 hrs by Annexin V-FITC/propidium iodide staining based flow cytometry (reference value: 0.02%); format: functional; outline: as §2
A549 [19] = test: Induction of lysosomal rupture in human A549 cells 2 to 4 uM after 6 hrs by LysoTracker/AO dye based flow cytometric analysis; format: functional, cell-based; outline: as §4
A549 [20] = test: Antiproliferative activity in human A549 cells at 1.5 to 3 uM after 60 hrs by xCELLigence RTCA SP based cellular impedance analysis; format: functional, cell-based; outline: as §6
A549 [21] = test: Induction of apoptosis in human A549 cells assessed as cell shrinkage at 2 to 4 uM after 8 hrs by DAPI staining based fluorescence microscopic analysis; format: functional; outline: as §3
A549 [22] = test: Induction of lysosomal rupture in human A549 cells 2 to 4 uM after 6 hrs by LysoTracker/AO dye based confocal microscopic analysis; format: functional, cell-based; outline: as §5
A549 [23] = test: Antiproliferative activity in human A549 cells at 1.5 to 3 uM up to 20 hrs by xCELLigence RTCA SP based cellular impedance analysis; format: functional, cell-based; outline: as §6
A549 [24] = test: Antiproliferative activity in human A549 cells at 1.5 to 3 uM up to 5 hrs by xCELLigence RTCA SP based cellular impedance analysis; format: functional, cell-based; outline: as §6

IC50 (A549 [2]): 510 nM | IC50 (K562 [5]): 190 nM | IC50 (MCF7 [13]): 230 nM
Structure (SMILES): CN(C)CCOc1ccc2cc1Oc1ccc(cc1)CCc1cccc(OCCN(C)C)c1-c1ccc(cc1OCCN(C)C)CC2
Ratio IC50 (A549 [1]): 3 - 10 | Activity (A549 [3]): 52.68% | Activity (A549 [4]): Active | Activity (A549 [6]): 26.69% | Activity (A549 [7]): 0.55% | Ratio IC50 (K562 [8]): 3 - 10 | Activity (A549 [9]): Active | Ratio IC50 (MCF7 [10]): 3 - 10 | Activity (A549 [11]): Active | Activity (A549 [12]): Active

Structure (SMILES): CCN(CCO)CCCC(C)Nc1ccnc2cc(Cl)ccc12 (configuration not stated) [HYDROXYCHLOROQUINE]
Activity (A549 [14]): 2.96% | Activity (A549 [15]): 10.37% | Activity (A549 [16]): Active | Activity (A549 [17]): Active | Activity (A549 [18]): 2.85%

IC50 (A549 [2]): 990 nM | IC50 (K562 [5]): 800 nM | IC50 (MCF7 [13]): 430 nM
Structure (SMILES): Oc1cc2ccc1-c1c(ccc(CN3CCCC3)c1O)CCc1ccc(cc1)Oc1cc(cc(CN3CCCC3)c1O)CC2
Activity (A549 [19]): Active | Activity (A549 [20]): Active | Activity (A549 [21]): Active | Activity (A549 [22]): Active | Activity (A549 [23]): Active | Activity (A549 [24]): Active
